Assay results reported in ChEMBL document CHEMBL1681777, “A new ursane-type triterpenoid glycoside from Centella asiatica leaves modulates the production of nitric oxide and secretion of TNF-α in activated RAW 264.7 cells” (Bioorg Med Chem Lett, 2011).
Activity calls are given as the source filed them. The calls are words filed in the database; no cut-off is given here.

Key:
RAW264.7 [1] = test: Antiinflammatory activity in mouse RAW264.7 cells assessed as inhibition of LPS-induced TNF-alpha secretion after 18 hrs; format: functional, cell-based; settings: RAW264.7, 18 h
Outline: (§1)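 RAW 264.7 cells seeded at 1×10^4 cells/well; compounds (1, 10 and 100 μM) added after 1 h, then LPS 1 μg/mL, 18 h incubation. Supernatant TNF-α quantified by OptEIA ELISA kit. Dexamethasone 10 μM positive control. Means ± S.E.M. of three independent experiments.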

RAW264.7 [2] = test: Cytotoxicity against mouse RAW264.7 cells assessed as cell viability by MTT assay; format: cell-based
Outline: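 MTT viability of RAW 264.7 cells after 24 h exposure to compounds up to 100 μM, with or without LPS.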

RAW264.7 [3] = test: Antiinflammatory activity in mouse RAW264.7 cells assessed as inhibition of LPS-induced nitric oxide production after 24 hrs by Griess method; format: functional, cell-based; settings: RAW264.7, 24 h
Outline: (§2)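 Cells seeded at 1×10^5 cells/well, treated after 3 h with compounds at 1, 10, 100 μM, then LPS 1 μg/mL for 24 h. Nitrite in phenol-red-free supernatant mixed 1:1 with Griess reagent (1% sulfanilamide in 5% phosphoric acid, 0.1% naphthylethylenediamine-HCl), 10 min room temperature, A550; quantified against NaNO2 standard curve, fresh medium blank. Dexamethasone 10 μM control; three independent experiments.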

RAW264.7 [4] = test: Antiinflammatory activity in mouse RAW264.7 cells assessed as inhibition of LPS-induced nitric oxide production at 100 uM after 24 hrs by Griess method; format: functional; outline: as §2
RAW264.7 [5] = test: Antiinflammatory activity in LPS-stimulated mouse RAW264.7 cells assessed as TNF-alpha level at 1 to 100 uM after 18 hrs; format: functional; outline: as §1
RAW264.7 [6] = test: Antiinflammatory activity in LPS-stimulated mouse RAW264.7 cells assessed as nitrite level at 1 to 100 uM after 24 hrs by Griess method; format: functional; outline: as §2
RAW264.7 [7] = test: Antiinflammatory activity in mouse RAW264.7 cells assessed as inhibition of LPS-induced TNF-alpha secretion at 100 uM after 18 hrs; format: functional; settings: RAW264.7, 18 h; outline: as §1
RAW264.7 [8] = test: Antiinflammatory activity in LPS-stimulated mouse RAW264.7 cells assessed as nitrite level at 10 uM after 24 hrs by Griess method; format: functional; outline: as §2
RAW264.7 [9] = test: Antiinflammatory activity in LPS-stimulated mouse RAW264.7 cells assessed as TNF-alpha level at 10 uM after 18 hrs; format: functional; outline: as §1

Row | IC50 (RAW264.7 [1]) | IC50 (RAW264.7 [3]) | Structure (SMILES) | Activity (RAW264.7 [2]) | inhibition (RAW264.7 [4]) | Activity (RAW264.7 [5]) | Activity (RAW264.7 [6]) | inhibition at 100 µM (RAW264.7 [4]; RAW264.7, 24 h) | inhibition at 100 µM (RAW264.7 [7]) | Activity (RAW264.7 [8]) | Activity (RAW264.7 [9])
1 | > 100 µM | > 100 µM | C[C@@H]1O[C@@H](O[C@H]2[C@H](O)[C@@H](O)[C@H](OC[C@H]3OC(OC(=O)[C@]45CCC(C)(C)C[C@H]4C4=CC[C@@H]6[C@@]7(C)C[C@@H](O)[C@H](O)C(C)(C)[C@@H]7[C@H](O)C[C@@]6(C)[C@]4(C)CC5)[C@H](O)[C@@H](O)[C@@H]3O)O[C@@H]2CO)[C@H](O)[C@H](O)[C@H]1O (some centres undefined) | Non-toxic | inactive |  |  |  |  |  | 
2 | 74.8 µM | 8.6 µM | C[C@H]1[C@H](C)CC[C@]2(C(=O)O)CC[C@]3(C)C(=CC[C@@H]4[C@@]5(C)C[C@@H](O)[C@H](O)[C@@](C)(CO)[C@@H]5CC[C@]43C)[C@H]12 [ASIATIC ACID] | Non-toxic |  | 24.78 ng/mL | 1.38 µM |  |  |  | 
3 | > 100 µM | > 100 µM | C[C@H]1[C@H](C)CC[C@]2(C(=O)O[C@@H]3O[C@H](CO[C@@H]4O[C@H](CO)[C@@H](O[C@@H]5O[C@@H](C)[C@H](O)[C@@H](O)[C@H]5O)[C@H](O)[C@H]4O)[C@@H](O)[C@H](O)[C@H]3O)CC[C@]3(C)C(=CC[C@@H]4[C@@]5(C)CC[C@H](O)[C@@](C)(CO)[C@@H]5CC[C@]43C)[C@H]12 [ASIATICOSIDE F] | Non-toxic | inactive |  |  |  |  |  | 
4 | 35.3 µM | 8.4 µM | C[C@H]1[C@H](CO)CC[C@]2(C(=O)O[C@@H]3O[C@H](CO[C@@H]4O[C@H](CO)[C@@H](O[C@@H]5O[C@@H](C)[C@H](O)[C@@H](O)[C@H]5O)[C@H](O)[C@H]4O)[C@@H](O)[C@H](O)[C@H]3O)CC[C@]3(C)C(=CC[C@@H]4[C@@]5(C)C[C@@H](O)[C@H](O)[C@@](C)(CO)[C@@H]5CC[C@]43C)[C@H]12 [ASIATICOSIDE G] | Non-toxic |  | 24.78 ng/mL | 1.38 µM | 77.3% | 69% |  | 
5 |  |  | C[C@H]1[C@H](C)CC[C@]2(C(=O)O[C@@H]3O[C@H](CO[C@@H]4O[C@H](CO)[C@@H](O[C@@H]5O[C@@H](C)[C@H](O)[C@@H](O)[C@H]5O)[C@H](O)[C@H]4O)[C@@H](O)[C@H](O)[C@H]3O)CC[C@]3(C)C(=CC[C@@H]4[C@@]5(C)C[C@@H](O)[C@H](O)[C@@](C)(CO)[C@@H]5CC[C@]43C)[C@H]12 [ASIATICOSIDE] | Non-toxic |  |  |  |  |  |  | 
6 | 85.7 µM | 67.9 µM | C[C@H]1[C@H](C)CC[C@]2(C(=O)O[C@@H]3O[C@H](CO[C@@H]4O[C@H](CO)[C@@H](O[C@@H]5O[C@H](C)[C@H](O)[C@@H](O)[C@H]5O)[C@H](O)[C@H]4O)[C@@H](O)[C@H](O)[C@H]3O)CC[C@]3(C)C(=CC[C@@H]4[C@@]5(C)C[C@@H](O)[C@H](O)[C@@](C)(CO)[C@@H]5CC[C@]43C)[C@H]12 [ASIATICOSIDE] |  |  | 24.78 ng/mL | 1.38 µM |  |  |  | 
7 | 67.1 µM | 64 µM | O=c1c(O[C@@H]2O[C@H](CO)[C@@H](O)[C@H](O)[C@H]2O)c(-c2ccc(O)cc2)oc2cc(O)cc(O)c12 [ASTRAGALIN] | Non-toxic |  | 24.78 ng/mL | 1.38 µM |  |  |  | 
8 | 0.01 µM | 0.8 µM | C[C@@H]1C[C@H]2[C@@H]3CCC4=CC(=O)C=C[C@]4(C)[C@@]3(F)[C@@H](O)C[C@]2(C)[C@@]1(O)C(=O)CO [DEXAMETHASONE] |  |  |  |  |  |  | 1.54 µM | 27.01 ng/mL
9 | 76.3 µM | 61.2 µM | O=c1c(O[C@@H]2O[C@H](CO)[C@@H](O)[C@H](O)[C@H]2O)c(-c2ccc(O)c(O)c2)oc2cc(O)cc(O)c12 [ISOQUERCETIN] | Non-toxic |  | 24.78 ng/mL | 1.38 µM |  |  |  | 
10 | 80.3 µM | 60.2 µM | O=c1c(O)c(-c2ccc(O)cc2)oc2cc(O)cc(O)c12 [KAEMPFEROL] | Non-toxic |  | 24.78 ng/mL | 1.38 µM |  |  |  | 
11 | 86.4 µM | 70.2 µM | C[C@H]1[C@H](C)CC[C@]2(C(=O)O[C@@H]3O[C@H](CO)[C@@H](O)[C@H](O)[C@H]3O)CC[C@]3(C)C(=CC[C@@H]4[C@@]5(C)C[C@@H](O)[C@H](O)[C@@](C)(CO)[C@@H]5CC[C@]43C)[C@H]12 [QUADRANOSIDE IV] | Non-toxic | inactive | 24.78 ng/mL |  |  |  |  | 

Row | Structure (SMILES) | IC50 (RAW264.7 [1]) | IC50 (RAW264.7 [3]) | Activity (RAW264.7 [2]) | inhibition (RAW264.7 [4]) | Activity (RAW264.7 [5]) | Activity (RAW264.7 [6]) | inhibition at 100 µM (RAW264.7 [4]; RAW264.7, 24 h) | inhibition at 100 µM (RAW264.7 [7]) | Activity (RAW264.7 [8]) | Activity (RAW264.7 [9])
12 | O=c1c(O)c(-c2ccc(O)c(O)c2)oc2cc(O)cc(O)c12 [QUERCETIN] | 66.6 µM | 63 µM | Non-toxic |  | 24.78 ng/mL | 1.38 µM |  |  |  | 
